One block for each compound: values may come before it.
What was measured:
Assay type in all cases: ADME, organism-based, Macaca mulatta
[1] = Drug level in normal rhesus monkey cerebellum assessed as standard uptake value at 81.2 MBq, iv after 85 mins by microPET; conditions: in vivo
Method in brief: (§1)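 One normal rhesus monkey, each tracer given iv via the vena saphena (81.2, 96.3 or 109.4 MBq), with 1 day between tracer injections. Dynamic brain μPET over 180 min used frames of 5 × 60 s, 5 × 120 s, 9 × 300 s and 12 × 600 s. Images were reconstructed by filtered back projection with a RAMP filter. Regional time-activity curves were expressed as SUV.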

[2] = Drug level in normal rhesus monkey white matter assessed as standard uptake value at 81.2 MBq, iv after 17.5 mins by microPET; conditions: in vivo
[3] = Drug level in normal rhesus monkey frontal cortex assessed as standard uptake value at 81.2 MBq, iv after 12 mins by microPET; conditions: in vivo, 0.2 h
Method in brief: (§2)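 Single normal rhesus monkey; each tracer given iv via the vena saphena, with 1 day between tracer injections. Dynamic μPET ran 180 min (5×60 s, 5×120 s, 9×300 s, 12×600 s). Images were reconstructed by filtered back projection with a RAMP filter. Regional time-activity curves were expressed as SUV.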

[4] = Drug level in normal rhesus monkey frontal cortex assessed as standard uptake value at 81.2 MBq, iv after 95 mins by microPET; conditions: in vivo
[5] = Drug level in normal rhesus monkey thalamus assessed as standard uptake value at 81.2 MBq, iv after 12 mins by microPET; conditions: in vivo, 0.2 h
[6] = Drug level in normal rhesus monkey white matter assessed as standard uptake value at 81.2 MBq, iv after 155 mins by microPET; conditions: in vivo
[7] = Drug level in normal rhesus monkey cerebellum assessed as standard uptake value at 81.2 MBq, iv after 47.5 mins by microPET; conditions: in vivo; method in brief: as §1
[8] = Drug level in normal rhesus monkey thalamus assessed as standard uptake value at 81.2 MBq, iv after 0.5 mins by microPET; conditions: in vivo
[9] = Drug level in normal rhesus monkey cerebellum assessed as standard uptake value at 81.2 MBq, iv after 65 mins by microPET; conditions: in vivo; method in brief: as §1
[10] = Drug level in normal rhesus monkey frontal cortex assessed as standard uptake value at 81.2 MBq, iv after 2.5 mins by microPET; conditions: in vivo
[11] = Drug level in normal rhesus monkey parietal cortex assessed as standard uptake value at 81.2 MBq, iv after 47.5 mins by microPET; conditions: in vivo
[12] = Drug level in normal rhesus monkey white matter assessed as standard uptake value at 96.3 MBq, iv after 2.5 mins by microPET; conditions: in vivo
[13] = Drug level in normal rhesus monkey pons assessed as standard uptake value at 96.3 MBq, iv after 105 mins by microPET; conditions: in vivo, 1.75 h
[14] = Drug level in normal rhesus monkey parietal cortex assessed as standard uptake value at 96.3 MBq, iv after 47.5 mins by microPET; conditions: in vivo
[15] = Drug level in normal rhesus monkey thalamus assessed as standard uptake value at 96.3 MBq, iv after 22.5 mins by microPET; conditions: in vivo, 0.375 h
[16] = Drug level in normal rhesus monkey frontal cortex assessed as standard uptake value at 96.3 MBq, iv after 3.5 mins by microPET; conditions: in vivo
[17] = Drug level in normal rhesus monkey thalamus assessed as standard uptake value at 96.3 MBq, iv after 42.5 mins by microPET; conditions: in vivo
[18] = Drug level in normal rhesus monkey pons assessed as standard uptake value at 96.3 MBq, iv after 8 mins by microPET; conditions: in vivo
[19] = Drug level in normal rhesus monkey frontal cortex assessed as standard uptake value at 96.3 MBq, iv after 1.5 mins by microPET; conditions: in vivo, 0.025 h
[20] = Drug level in normal rhesus monkey pons assessed as standard uptake value at 109.4 MBq, iv after 1.5 mins by microPET; conditions: in vivo, 0.025 h
[21] = Drug level in normal rhesus monkey cerebellum assessed as standard uptake value at 109.4 MBq, iv after 12.5 mins by microPET; conditions: in vivo
[22] = Drug level in normal rhesus monkey parietal cortex assessed as standard uptake value at 109.4 MBq, iv after 52.5 mins by microPET; conditions: in vivo, 0.875 h
[23] = Drug level in normal rhesus monkey parietal cortex assessed as standard uptake value at 109.4 MBq, iv after 42.5 mins by microPET; conditions: in vivo
[24] = Drug level in normal rhesus monkey frontal cortex assessed as standard uptake value at 109.4 MBq, iv after 22.5 mins by microPET; conditions: in vivo, 0.375 h; method in brief: as §2
[25] = Drug level in normal rhesus monkey white matter assessed as standard uptake value at 109.4 MBq, iv after 3.5 mins by microPET; conditions: in vivo
[26] = Drug level in normal rhesus monkey parietal cortex assessed as standard uptake value at 109.4 MBq, iv after 15.5 mins by microPET; conditions: in vivo
[27] = Drug level in normal rhesus monkey white matter assessed as standard uptake value at 109.4 MBq, iv after 9.5 mins by microPET; conditions: in vivo
[28] = Drug level in normal rhesus monkey frontal cortex assessed as standard uptake value at 109.4 MBq, iv after 93 mins by microPET; conditions: in vivo, 1.55 h
[29] = Drug level in normal rhesus monkey parietal cortex assessed as standard uptake value at 152.9 MBq, iv after 42.5 mins by microPET; conditions: in vivo
[30] = Drug level in normal rhesus monkey frontal cortex assessed as standard uptake value at 152.9 MBq, iv after 6 mins by microPET; conditions: in vivo, 0.1 h
Method in brief: (§3)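 Single normal rhesus monkey; tracer given iv via the vena saphena, 1 day apart from the other tracer injections. Dynamic μPET ran 90 min (5×60 s, 5×120 s, 9×300 s, 3×600 s). Images were reconstructed by filtered back projection with a RAMP filter. Regional time-activity curves were expressed as SUV.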

[31] = Drug level in normal rhesus monkey white matter assessed as standard uptake value at 152.9 MBq, iv after 12 mins by microPET; conditions: in vivo, 0.2 h
[32] = Drug level in normal rhesus monkey pons assessed as standard uptake value at 152.9 MBq, iv after 57.5 mins by microPET; conditions: in vivo
[33] = Drug level in normal rhesus monkey frontal cortex assessed as standard uptake value at 152.9 MBq, iv after 14 mins by microPET; conditions: in vivo; method in brief: as §3
[34] = Drug level in normal rhesus monkey parietal cortex assessed as standard uptake value at 152.9 MBq, iv after 52.5 mins by microPET; conditions: in vivo, 0.875 h
[35] = Drug level in normal rhesus monkey frontal cortex assessed as standard uptake value at 152.9 MBq, iv after 85 mins by microPET; conditions: in vivo; method in brief: as §3
[36] = Drug level in normal rhesus monkey frontal cortex assessed as standard uptake value at 152.9 MBq, iv after 2.5 mins by microPET; conditions: in vivo; method in brief: as §3
[37] = Drug level in normal rhesus monkey frontal cortex assessed as standard uptake value at 152.9 MBq, iv after 10 mins by microPET; conditions: in vivo; method in brief: as §3
[38] = Drug level in normal rhesus monkey pons assessed as standard uptake value at 152.9 MBq, iv after 3.5 mins by microPET; conditions: in vivo
[39] = Drug level in normal rhesus monkey white matter assessed as standard uptake value at 152.9 MBq, iv after 52.5 mins by microPET; conditions: in vivo, 0.875 h

- SUV [1]: 1.864
- SUV [2]: 3.647
- SUV [3]: 5.988
- SUV [4]: 4.745
- SUV [5]: 4.684
- SUV [6]: 4.236
- SUV [7]: 1.883
- SUV [8]: 0.855
- SUV [9]: 1.88
- SUV [10]: 4.284
- SUV [11]: 3.676
Structure (SMILES): CNc1ccc2nc(-c3ccc([18F])cc3)sc2c1

- SUV [12]: 0.94
- SUV [13]: 1.72
- SUV [14]: 1.72
- SUV [15]: 2.35
- SUV [16]: 1.39
- SUV [17]: 2.46
- SUV [18]: 1.44
- SUV [19]: 1.43
Structure (SMILES): CN(C)c1ccc2nc(-c3ccc([18F])cc3)sc2c1

- SUV [20]: 2.87
- SUV [21]: 5.33
- SUV [22]: 4.38
- SUV [23]: 4.54
- SUV [24]: 5.16
- SUV [25]: 2.22
- SUV [26]: 5.1
- SUV [27]: 2.99
- SUV [28]: 4.25
Structure (SMILES): Nc1ccc2nc(-c3ccc([18F])cc3)sc2c1

- SUV [29]: 0.906
- SUV [30]: 2.184
- SUV [31]: 1.434
- SUV [32]: 0.95
- SUV [33]: 1.904
- SUV [34]: 0.799
- SUV [35]: 0.625
- SUV [36]: 1.133
- SUV [37]: 2.163
- SUV [38]: 1.502
- SUV [39]: 0.937
Structure (SMILES): [11CH3]Nc1ccc(-c2nc3ccc(O)cc3s2)cc1 [PITTSBURGH COMPOUND B]
